GAA850 FXN act: FXN promoter activators, primary screen, cell-based, luciferase luminescence, HEK293 lucGAA850. HEK293 lucGAA850 FXN promoter luciferase reporter, 24 h; percent of 10 µM SAHA response. activation, % at 6 µM. 360,000 compounds, 0.56% hits;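 active = activation above the average of all compounds screened plus 3 SD, cutoff fixed separately per campaign, cut at about 7.5% in these data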;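 also: 0% = DMSO wells and 100% = 10 µM SAHA wells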
AHR activator: AHR activators, primary screen, cell-based, luminescence, luciferase reporter, human; 320,000 compounds, 2.5% hits; Aryl hydrocarbon receptor (Homo sapiens), P35869; AHR-responsive luciferase reporter cells; activation, % at 5 µM; in the data active = activation above about 47%;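 also: 0% = vehicle wells and 100% = reference agonist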
HIF act: HIF pathway transcriptional activators, primary screen, cell-based, U2OS HRE-luciferase, luminescence; AID 1910, 2009; 300,000 compounds, 0.32% hits; U2OS HRE-luciferase reporter; normalized: DMSO 0%, desferrioxamine 100%; activation, % at 7.5 µM (by protocol);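 active = mean activation of at least 10% of the iron chelator positive control signal, with at least half of replicates also reaching 10%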
SR-BI uptake up: activators of SR-BI mediated DiI-HDL uptake, primary screen, ldlA[mSR-BI] CHO cells, DiI fluorescence; 3 h; 100 = double the neutral-control signal; activation, % at 12.5 µM; 320,000 compounds, 0.096% hits; AID 504775, 2011;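 active = mean replicate activation of at least 60% and every replicate at or above 60%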;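 also: 0% = median plate neutral-control signal and 100% = twice that signal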
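Assay system: LDL receptor-deficient CHO ldlA cells overexpressing murine SR-BI / Medium: BSA-supplemented, HEPES-buffered Ham's F12, pH 7.4 / Probe or stimulus: DiI-labelled HDL at 10 µg/mL final / Timing: compound with DiI-HDL co-incubation, 3 h at 37 °C / Technique: bottom-read cell fluorescence after medium removal, ex 550/em 595 nm / Measure: HDL uptake via cellular fluorescence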
ABCB6 inh 2: ABCB6 transporter inhibitors, primary screen, K562-ABCB6 cells, flow cytometry, MLPCN library | ATP-binding cassette sub-family B member 6 (Homo sapiens), Q9NP58 | K562-ABCB6 porphyrin accumulation, 1 h; active compounds read low | fluorescence ratio to DMSO, % at 10 µM | 360,000 compounds, 0.19% hits | AID 602162, 2011;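 active = fluorescence ratio to DMSO below 75%, the collection mean minus 3 SD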;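 also: signal is porphyrin accumulated inside mitochondria; 100% equals median channel fluorescence of DMSO control wells; lower ratio means ABCB6 inhibition with less porphyrin fluorescence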
SR-BI DiI inh: inhibitors of SR-BI mediated HDL lipid uptake, primary screen, ldlA[mSR-BI] cells, fluorescence, single point; inhibition, % at 12.5 µM; ldlA[mSR-BI] CHO cells, DiI-HDL uptake fluorescence, 3 h; Scavenger receptor class B member 1 (Mus musculus), Q61009; 320,000 compounds, 0.96% hits;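 active = mean replicate inhibition of at least 70% and a set share of replicates each scoring 70 or more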;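 also: 0% = median of neutral control wells and 100% = median of positive control wells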
Target sequence (Q61009 whole entry, looked up): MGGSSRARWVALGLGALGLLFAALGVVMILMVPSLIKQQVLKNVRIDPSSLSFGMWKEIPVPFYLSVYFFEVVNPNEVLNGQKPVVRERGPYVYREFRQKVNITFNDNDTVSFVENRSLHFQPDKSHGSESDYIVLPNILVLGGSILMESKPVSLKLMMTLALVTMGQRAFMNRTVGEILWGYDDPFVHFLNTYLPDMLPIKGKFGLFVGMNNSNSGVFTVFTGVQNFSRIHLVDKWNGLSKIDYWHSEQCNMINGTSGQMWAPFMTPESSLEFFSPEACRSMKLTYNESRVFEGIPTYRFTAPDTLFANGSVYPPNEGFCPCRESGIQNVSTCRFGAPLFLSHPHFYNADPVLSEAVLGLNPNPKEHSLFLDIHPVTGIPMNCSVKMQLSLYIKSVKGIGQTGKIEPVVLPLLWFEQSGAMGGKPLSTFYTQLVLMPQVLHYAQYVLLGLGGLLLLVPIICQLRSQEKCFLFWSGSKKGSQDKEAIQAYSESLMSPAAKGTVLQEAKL
* = called active by the depositor; / = not tested or not shown. Hits are enriched below; roughly 3.9% of the tested compounds scored in any of these assays.

SMILES	GAA850 FXN act	AHR activator	HIF act	SR-BI uptake up	ABCB6 inh 2	SR-BI DiI inh
CCOc1ccc(N(C)S(=O)(=O)c2ccc3[nH]cc(C(=O)NCC4CCCO4)c(=O)c3c2)cc1 (centres undefined)	-2.2	56.4*	-0.4	/	92.0	/
COc1cc2[nH]c(=S)nc(NCc3cccs3)c2cc1OC	-2.1	60.3*	-0.4	-35.7	103.0	35.7
Cc1nn(-c2ccccc2)c2sc(C(=O)NNC(=O)COc3ccccc3)cc12	-3.1	57.8*	0.2	-21.2	98.0	21.2
COc1ccccc1/C=N/NC(=O)c1ccc(NC(=O)c2cccc([N+](=O)[O-])c2)cc1	/	2.2	-0.1	/	/	/
COc1ccc(/C=N/Nc2nncc3ccccc23)cc1	5.6	47.7*	0.8	-4.4	94.0	4.4
COC(=O)C1CCN(C(=O)C(C)Oc2ccc(Cl)cc2Cl)CC1 (centres undefined)	-0.4	0.1	0.2	-1.1	101.0	1.1
O=C(Nc1cnn(Cc2ccccc2)c1)NC12CC3CC(CC(C3)C1)C2	3.4	7.0	1.1	24.6	94.0	-24.6
Cc1ccc(C(=O)CSc2nc3cc(S(=O)(=O)N4CCOCC4)ccc3o2)cc1	2.1	0.6	-0.1	-29.0	86.0	29.0
COc1ccccc1N(CC(=O)N/N=C/c1c(O)ccc2ccccc12)S(C)(=O)=O	-5.1	25.4	11.1*	-49.3	100.0	49.3
CN1CCN(c2ccc(NS(=O)(=O)c3ccc(Cl)cc3)cn2)CC1	1.7	6.5	0.0	16.9	108.0	-16.9
O=C(C[n+]1cccc2ccccc21)c1ccc(Br)cc1	0.6	65.0*	0.3	7.7	213.0	-7.7
COc1cccc2c1C(=O)c1ccc3ccccc3c1C2=O	6.2	61.9*	2.2	4.5	96.0	-4.5
COc1ccc(-c2nc3ccc(N4CCCC4)cc3c(=O)[nH]2)cc1OC	-3.2	-7.6	-1.1	-28.3	97.0	28.4
O=C(CC1Nc2ccccc2NC1=O)NCCc1ccccc1 (centres undefined)	1.0	48.7*	0.7	17.3	85.0	-17.3
Cc1ccccc1NC(=O)CSc1nc(Nc2ccccc2)nc(N2CCOCC2)n1	-0.6	6.9	-0.3	-80.6	91.0	80.6*
Cc1ccc(C)c(C(=O)NC(C)c2ccc(-n3ccnc3)cc2)c1 (centres undefined)	1.3	78.2*	1.2	4.2	97.0	-4.2
COc1ccc(-n2cnnc2SCCC#N)cc1	1.2	5.6	-0.8	/	102.0	-5.4
O=C(Nc1ccc(Cl)cc1)Nc1ccccn1	4.9	49.6*	3.1	-5.6	95.0	5.6
CCOc1ccc(-c2cn(-c3ccccc3OC)c(=S)[nH]2)cc1	-3.2	21.9	2.9	-8.2	99.0	8.2
Oc1ccc(/C=N/Nc2ncc(Br)cn2)c(O)c1	4.2	8.7	18.9*	-12.4	92.0	12.4
COc1ccc(/C=N/NC(=O)c2cccc(Br)c2)cc1CSc1ccccn1	-0.6	56.0*	0.1	7.8	101.0	-7.8
CC1(C)Cc2c(sc3nc(-c4cccs4)n(N)c(=O)c23)CO1	-0.1	73.5*	2.5	-10.5	93.0	10.5
O=C(Nc1ccc2ncccc2c1)Nc1ccc2ncccc2c1	6.1	-0.4	1.6	-26.2	90.0	26.2
O=C(Nc1cccc([N+](=O)[O-])c1)c1ccc([N+](=O)[O-])o1	0.3	/	/	/	98.0	/
COC(=O)c1sccc1NC(=O)/C=C\c1ccc(Cl)cc1Cl	-1.1	/	/	-1.2	103.0	1.2
SMILES	GAA850 FXN act	AHR activator	HIF act	SR-BI uptake up	ABCB6 inh 2	SR-BI DiI inh
COCCCNC(=O)CCSc1ccc(Cl)cc1	1.0	-1.6	-0.3	-1.0	97.0	1.0
O=C(O)c1ccc(N=N/C(=N\Nc2ccc(C(=O)O)cc2)c2ccccc2)cc1	1.9	6.5	-1.9	35.2	90.0	-35.2
CC(OC(=O)c1ccc(Cl)nc1)C(=O)NC1CCCC1 (centres undefined)	0.5	-2.0	/	412.1*	103.0	-412.1
COc1ccc(NC(=O)c2c(C)nn(Cc3ccccc3)c2Cl)cc1S(=O)(=O)N1CCOCC1	0.9	1.8	0.3	-27.6	87.0	27.6
CCOC(=O)c1c(C)[nH]c(C)c1S(=O)(=O)N1c2ccccc2CC1C (centres undefined)	2.8	11.4	31.5*	1.2	97.0	-1.2
COc1cc(C#Cc2c(-c3cncn3C)n(C)c3ccc(-c4ccc(OC)nc4)cc23)cc(OC)c1	0.7	59.5*	/	29.5	99.0	-29.5
O=C(O)c1cccc(S(=O)(=O)Nc2ccccc2N2CCOCC2)c1	-0.6	0.6	-5.4	9.5	100.0	-9.5
CCC1N=C(SC)NC(C)=C1C(=O)c1ccccc1 (centres undefined)	-2.3	4.8	-0.2	9.4	100.0	-9.4
COc1ccc(/C=N/N=C2\CC3CCC2(C)C3(C)C)cc1O (centres undefined)	0.1	0.1	2.6	-0.8	142.0	0.8
O=C(CC1Nc2ccccc2NC1=O)c1ccccc1 (centres undefined)	/	77.9*	0.1	/	/	/
COc1cc(/C=C2/NC(=O)NC2=O)cc(Br)c1OCc1ccccc1	2.8	58.7*	-0.4	-48.2	102.0	48.2
COCCOC(=O)c1c(C)oc2ccc(OCc3ccccc3)cc12	1.6	7.4	-0.3	1.4	102.0	-1.4
Cc1ccc2[nH]cc(CCNC(=O)c3ccco3)c2c1	1.4	97.3*	-0.2	-4.1	93.0	4.1
CCOc1ccc(N=c2scc(-c3ccccc3)n2CCO)cc1	0.8	3.3	3.7	13.1	92.0	-13.1
COc1ccc(-n2nc([N+](=O)[O-])c(=NCc3ccc4c(c3)OCO4)n2O)cc1	2.1	8.9	7.3	16.7	96.0	-16.7
CCn1cc(C2=NC(C(C)C)CO2)c2ccccc21 (centres undefined)	1.9	53.1*	0.2	1.9	77.0	-1.9
CN(C)CCCN1C(=O)C(O)=C(C(=O)c2cc3ccccc3o2)C1c1ccccn1 (centres undefined)	2.5	/	/	14.5	97.0	-14.4
COCCOC(=O)c1c(C)n(C)c2ccc(OC(=O)c3c(OC)cccc3OC)cc12	-4.9	23.0	0.3	396.6*	101.0	-396.6
COc1ccc(Cc2nc3ccc(C(=O)NCCn4cccn4)cc3o2)cc1	2.7	-3.4	0.6	-1.6	94.0	1.6
COc1cc2cc(C(=O)Nc3ccccc3)c(N)nc2cc1OC	1.0	48.4*	-0.7	-30.8	94.0	30.8
COc1ccc(NC(=O)C2CCN(c3ncnc4c3nc3n4CCCCC3)CC2)cc1Cl	0.0	6.5	-0.8	-58.1	105.0	58.1
CN1c2ccccc2Sc2cc(N)ccc21	-1.1	62.1*	1.5	-46.4	98.0	46.4

High-throughput results (PubChem BioAssay)
